Here are results for four molecules from publication PMC4340355 (ACS Chemical Biology, 2014).

Common to all, as to type: biochemical
In test [1] the target is yeast proteasome CaL mutant (Saccharomyces cerevisiae, UniProt P25043+P30656+P38624). The test can be described thus: Rate of sensor cleavage by yeast deficient lysate, CaL mutant.
Test [2] relates to rabbit proteasome fraction II. Description: Rate of proteolysis. In a few lines: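 Fluorescence followed 2 h at RT. Rate came from a linear fit to the first 10% substrate consumption. FU were converted to μmol via overnight-spiked fold change and a standard line. No-enzyme controls were run. Values are mean ± SD of triplicates.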
In test [3] the test system is proteasome.
Test [4] concerns the target T1, chymotrypsin-like (ChL) activity of rabbit proteasome fraction II (Oryctolagus cuniculus, UniProt G1T4Q9).
T1 sequence (G1T4Q9 1-263): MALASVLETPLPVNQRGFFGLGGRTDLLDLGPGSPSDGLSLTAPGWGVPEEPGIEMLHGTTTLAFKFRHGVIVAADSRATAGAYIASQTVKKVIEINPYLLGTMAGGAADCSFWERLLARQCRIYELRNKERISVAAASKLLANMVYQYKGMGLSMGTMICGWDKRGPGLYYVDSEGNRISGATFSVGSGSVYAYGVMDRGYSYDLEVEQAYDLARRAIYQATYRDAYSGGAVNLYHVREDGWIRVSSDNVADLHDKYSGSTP
Description: Inhibition of proteasome-catalyzed hydrolysis of ChL sensor ChL1–488.

Test [5] deals with T2, caspase-like (CaL) activity of rabbit proteasome fraction II (Oryctolagus cuniculus, UniProt A0A5F9DQW2).
T2 sequence (A0A5F9DQW2 1-212): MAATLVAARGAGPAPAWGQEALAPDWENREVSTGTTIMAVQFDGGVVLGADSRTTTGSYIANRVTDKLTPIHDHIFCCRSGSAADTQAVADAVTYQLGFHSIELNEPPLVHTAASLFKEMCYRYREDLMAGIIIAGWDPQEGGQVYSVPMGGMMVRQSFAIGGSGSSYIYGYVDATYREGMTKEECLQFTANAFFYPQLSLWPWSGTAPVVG
The test can be described thus: Inhibition of proteasome-catalyzed hydrolysis of CaL sensor CaL1–633.

Like-named read-outs stand apart in the source and are kept apart here. Peptide text beside a SMILES is read from it. * marks the point of attachment. Cbz = O=C(OCc1ccccc1)*

With DyLight633–nLPnLDK(AB40) [CaL1–633], in test [1], the “proteolysis by the proteasome containing the mutation in the CaL subunit” value is recorded as “not proteolyzed”. Also, the specific activity was found to be 0.03 ± 0.001 nmol min^–1 mg^–1 enzyme in test [2] (2.5 μM sensor) and 0.02 ± 0.002 nmol min^–1 mg^–1 enzyme in test [2] (5 μM sensor). In test [3] (in the presence of CaL1–633), the “effect on TL activity” value is on record as “reduced”.
One may read the IC50 as the concentration at which inhibition is half-maximal. Higher therefore signals lower potency. Take `CC(C)C[C@@H](C=O)NC(=O)[C@H](CC(C)C)NC(=O)[C@H](CC(C)C)NC(=O)OCc1ccccc1` [MG132] (Cbz-Leu-Leu-Leu-aldehyde): the IC50 in test [4] is 0.62 ± 0.06 µM; in test [5] it was 180 ± 150 µM.
For the molecule FAM–HHSLK(AB40) [ChL1–488], the figures for the specific activity in test [2] (2.5 μM sensor) and in test [2] (5 μM sensor) were 0.22 ± 0.02 nmol min^–1 mg^–1 enzyme and 0.31 ± 0.03 nmol min^–1 mg^–1 enzyme, respectively. The “reduction of the rate of proteolysis of ChL1–488” value is reported as “up to 90%” in test [3] (in the presence of CaL1–633) and “up to 50%” in test [3] (in the presence of TL1–550).
TAMRA–LRRK(AB40) [TL1–550]: the specific activity in test [2] (2.5 μM sensor) is reported as 0.05 ± 0.003 nmol min^–1 mg^–1 enzyme; in test [2] (5 μM sensor) it was 0.06 ± 0.001 nmol min^–1 mg^–1 enzyme. Further, the “effect on CaL activity” value in test [3] (in the presence of TL1–550) was “impaired”. Also, the “enhancement of the rate of TL1–550 hydrolysis” value in test [3] (when ChL1–488 is present) is “up to 5 fold”.
